Experimental data: ChEMBL document CHEMBL4808210, “Mapping Chromone-3-Phenylcarboxamide Pharmacophore: Quid Est Veritas?” (J Med Chem, 2021)
The source made the active and inactive calls. The calls are words filed in the database; no cut-off is given here.

Tests used:
[1] = Solubility of the compound in phosphate buffer at > 10 uM; assay type: physicochemical
[2] = biological target: T1, MAO-A (Homo sapiens, UniProt P21397); experiment: (§1) Inhibition of recombinant human MAO-A expressed in baculovirus infected BTI-TN- 5B1-4 insect cells at 10 uM using kynuramine as substrate preincubated for 10 mins in presence of substrate followed by enzyme addition and measured every minute for 30 mins by spectrophotometry analysis relative to control; details: probe kynuramine, time 40 min
T1 sequence (P21397 whole entry): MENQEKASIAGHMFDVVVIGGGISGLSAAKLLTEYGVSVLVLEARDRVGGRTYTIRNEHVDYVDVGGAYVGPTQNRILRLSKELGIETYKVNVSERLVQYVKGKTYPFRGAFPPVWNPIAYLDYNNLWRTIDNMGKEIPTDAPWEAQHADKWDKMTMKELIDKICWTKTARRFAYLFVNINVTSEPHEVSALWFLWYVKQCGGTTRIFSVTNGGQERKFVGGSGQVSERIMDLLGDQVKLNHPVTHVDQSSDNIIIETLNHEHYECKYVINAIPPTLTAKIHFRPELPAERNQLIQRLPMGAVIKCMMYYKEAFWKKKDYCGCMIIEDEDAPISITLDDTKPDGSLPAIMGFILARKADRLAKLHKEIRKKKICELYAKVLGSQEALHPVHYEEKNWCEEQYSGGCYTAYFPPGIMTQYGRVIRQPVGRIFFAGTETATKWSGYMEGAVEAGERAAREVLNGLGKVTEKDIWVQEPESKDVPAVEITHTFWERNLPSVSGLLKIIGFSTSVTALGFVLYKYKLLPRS
In short: (§2)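 Recombinant hMAO-A and hMAO-B were assayed with kynuramine as substrate. Percent inhibition was taken at 10 μM, the highest concentration tested. Where the hMAO-A IC₅₀ was not reached, it was taken as 10 μM.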

[3] = biological target: T2, Amine oxidase [flavin-containing] B (Homo sapiens, UniProt P27338); experiment: as §1, with “MAO-B” for “MAO-A”; details: BTI-TN-5B1-4, human, 0.5 h, time 40 min; in short: as §2
T2 sequence (P27338 whole entry): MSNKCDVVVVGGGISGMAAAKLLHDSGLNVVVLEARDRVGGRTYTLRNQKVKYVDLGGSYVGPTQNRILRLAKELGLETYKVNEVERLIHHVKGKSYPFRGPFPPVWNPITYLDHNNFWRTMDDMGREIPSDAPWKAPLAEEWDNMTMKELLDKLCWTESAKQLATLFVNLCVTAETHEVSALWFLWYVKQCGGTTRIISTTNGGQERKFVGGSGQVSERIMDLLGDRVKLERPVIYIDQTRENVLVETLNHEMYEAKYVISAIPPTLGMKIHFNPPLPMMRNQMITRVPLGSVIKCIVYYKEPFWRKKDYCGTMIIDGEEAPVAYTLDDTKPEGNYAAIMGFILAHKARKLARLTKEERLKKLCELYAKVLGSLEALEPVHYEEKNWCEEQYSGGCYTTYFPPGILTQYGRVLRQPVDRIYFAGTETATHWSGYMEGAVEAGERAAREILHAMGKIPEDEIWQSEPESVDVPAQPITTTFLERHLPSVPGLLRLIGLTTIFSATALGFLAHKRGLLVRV

[4] = tested on: HEK293; experiment: Cytotoxicity against HEK293 cells at 10 uM incubated for 24 to 48 hrs by Celltiter-Glo assay relative to control; assay type: cell-based; details: human, hek293, 10 µM, time 24-48 hrs
In short: (§3)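 Cells (HEK-293, HUVEC, MCF-7) exposed to test compounds at 10 μM for 24 h; cytotoxicity read in triplicate with a luminescence kit measuring intracellular ATP levels.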

[5] = tested on: HUVEC; experiment: Cytotoxicity against HUVEC cells at 10 uM incubated for 24 to 48 hrs by Celltiter-Glo assay relative to control; assay type: cell-based; details: human, time 24-48 hrs; in short: as §3
[6] = tested on: SH-SY5Y; experiment: Protection against iron(III)-induced damage in human SH-SY5Y cells assessed as increase in lysosomal activity at 1 to 10 uM pretreated for 30 mins followed by iron(III) treatment at 1500 uM after 24 hrs by NR uptake assay; assay type: functional, cell-based; details: dose 1-10 µM, time 24.5 hrs
In short: (§4)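 Differentiated SH-SY5Y cells were pretreated with compounds at 1 or 10 μM for 30 min, then exposed to iron(III) at 1000 or 1500 μM for 24 h. Viability was read by neutral red uptake. Mean ± SD of three independent experiments, two-way ANOVA.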

[7] = tested on: Caco-2; experiment: Cytotoxicity against human Caco-2 cells assessed as effect on cell viability at 1 to 10 uM measured after 24 hrs by MTT assay; assay type: cell-based; details: caco-2, 24 h, dose 1-10 µM
In short: (§5)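 Caco-2 cells, and SH-SY5Y cells first differentiated toward a dopaminergic-like phenotype, were treated for 24 h with compounds at 1 and 10 μM. Metabolic activity was read as MTT reduction to formazan, relative to untreated cells. Mean ± SEM of at least three independent experiments, each in triplicate.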

[8] = biological target: ATP-dependent translocase ABCB1 (Homo sapiens, UniProt P08183); experiment: Modulation of P-gp-mediated Rhodamine-123 efflux in human Caco-2 cells assessed as Rhodamine-123 accumulation at 10 uM pretreated for 30 mins in presence or absence of Zos followed by Rho-123 addition and measured after 90 mins by fluorescence spectroscopy; assay type: cell-based; details: caco-2, 2 h, time 120 min
ATP-dependent translocase ABCB1, sequence (P08183 whole entry): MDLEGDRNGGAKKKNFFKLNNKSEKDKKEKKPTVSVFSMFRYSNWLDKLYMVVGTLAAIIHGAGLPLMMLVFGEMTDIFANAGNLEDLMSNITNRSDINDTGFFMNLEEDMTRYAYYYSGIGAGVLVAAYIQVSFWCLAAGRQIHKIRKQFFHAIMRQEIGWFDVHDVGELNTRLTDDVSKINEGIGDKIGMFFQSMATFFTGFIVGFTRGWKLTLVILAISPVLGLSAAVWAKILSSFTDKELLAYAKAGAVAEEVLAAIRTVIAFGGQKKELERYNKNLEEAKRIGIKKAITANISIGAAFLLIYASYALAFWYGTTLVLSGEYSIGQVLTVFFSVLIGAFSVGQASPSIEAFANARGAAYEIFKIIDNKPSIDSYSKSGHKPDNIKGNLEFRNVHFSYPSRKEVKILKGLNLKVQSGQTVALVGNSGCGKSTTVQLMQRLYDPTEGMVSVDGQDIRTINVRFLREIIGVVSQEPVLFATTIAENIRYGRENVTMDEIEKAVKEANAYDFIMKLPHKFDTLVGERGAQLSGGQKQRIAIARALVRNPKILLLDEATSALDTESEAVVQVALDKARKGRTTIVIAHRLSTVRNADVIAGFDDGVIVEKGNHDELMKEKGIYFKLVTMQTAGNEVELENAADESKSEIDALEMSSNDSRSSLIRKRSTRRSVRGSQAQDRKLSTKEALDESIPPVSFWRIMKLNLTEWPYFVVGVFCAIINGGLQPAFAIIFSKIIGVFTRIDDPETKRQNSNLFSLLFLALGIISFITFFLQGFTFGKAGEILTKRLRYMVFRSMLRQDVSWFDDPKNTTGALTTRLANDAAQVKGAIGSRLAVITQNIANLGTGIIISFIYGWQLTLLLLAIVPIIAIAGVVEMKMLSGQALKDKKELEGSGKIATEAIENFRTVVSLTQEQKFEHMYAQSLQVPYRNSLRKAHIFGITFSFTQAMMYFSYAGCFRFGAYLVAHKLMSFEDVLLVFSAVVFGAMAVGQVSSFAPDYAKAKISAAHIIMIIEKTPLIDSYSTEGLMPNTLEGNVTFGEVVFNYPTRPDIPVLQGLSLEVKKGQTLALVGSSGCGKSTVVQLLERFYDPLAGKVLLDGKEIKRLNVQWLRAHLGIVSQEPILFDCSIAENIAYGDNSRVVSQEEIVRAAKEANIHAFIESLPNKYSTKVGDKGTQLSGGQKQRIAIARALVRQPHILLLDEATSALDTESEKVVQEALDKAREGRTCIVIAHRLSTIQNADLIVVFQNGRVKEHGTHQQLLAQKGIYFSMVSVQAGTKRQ
In short: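 Caco-2 cells were exposed to compounds at 10 μM during incubation with the P-gp substrate rhodamine 123 (5 μM). Zosuquidar served as the specific P-gp inhibitor. Cellular rhodamine 123 was read by fluorescence spectroscopy. Mean ± SEM of at least three independent experiments in triplicate.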

[9] = tested on: HEK293; experiment: Cytotoxicity against HEK293 cells incubated for 24 to 48 hrs by Celltiter-Glo assay; assay type: cell-based, Homo sapiens
[10] = tested on: MCF7; experiment: Cytotoxicity against human MCF7 cells at 10 uM incubated for 24 to 48 hrs by Celltiter-Glo assay relative to control; assay type: cell-based; details: mcf7, 10 µM, time 24-48 hrs; in short: as §3
[11] = biological target: hERG (Homo sapiens, UniProt Q12809); experiment: Inhibition of human ERG at 10 uM incubated for 2 hrs by fluorescence polarization assay relative to control
hERG, sequence (Q12809 whole entry): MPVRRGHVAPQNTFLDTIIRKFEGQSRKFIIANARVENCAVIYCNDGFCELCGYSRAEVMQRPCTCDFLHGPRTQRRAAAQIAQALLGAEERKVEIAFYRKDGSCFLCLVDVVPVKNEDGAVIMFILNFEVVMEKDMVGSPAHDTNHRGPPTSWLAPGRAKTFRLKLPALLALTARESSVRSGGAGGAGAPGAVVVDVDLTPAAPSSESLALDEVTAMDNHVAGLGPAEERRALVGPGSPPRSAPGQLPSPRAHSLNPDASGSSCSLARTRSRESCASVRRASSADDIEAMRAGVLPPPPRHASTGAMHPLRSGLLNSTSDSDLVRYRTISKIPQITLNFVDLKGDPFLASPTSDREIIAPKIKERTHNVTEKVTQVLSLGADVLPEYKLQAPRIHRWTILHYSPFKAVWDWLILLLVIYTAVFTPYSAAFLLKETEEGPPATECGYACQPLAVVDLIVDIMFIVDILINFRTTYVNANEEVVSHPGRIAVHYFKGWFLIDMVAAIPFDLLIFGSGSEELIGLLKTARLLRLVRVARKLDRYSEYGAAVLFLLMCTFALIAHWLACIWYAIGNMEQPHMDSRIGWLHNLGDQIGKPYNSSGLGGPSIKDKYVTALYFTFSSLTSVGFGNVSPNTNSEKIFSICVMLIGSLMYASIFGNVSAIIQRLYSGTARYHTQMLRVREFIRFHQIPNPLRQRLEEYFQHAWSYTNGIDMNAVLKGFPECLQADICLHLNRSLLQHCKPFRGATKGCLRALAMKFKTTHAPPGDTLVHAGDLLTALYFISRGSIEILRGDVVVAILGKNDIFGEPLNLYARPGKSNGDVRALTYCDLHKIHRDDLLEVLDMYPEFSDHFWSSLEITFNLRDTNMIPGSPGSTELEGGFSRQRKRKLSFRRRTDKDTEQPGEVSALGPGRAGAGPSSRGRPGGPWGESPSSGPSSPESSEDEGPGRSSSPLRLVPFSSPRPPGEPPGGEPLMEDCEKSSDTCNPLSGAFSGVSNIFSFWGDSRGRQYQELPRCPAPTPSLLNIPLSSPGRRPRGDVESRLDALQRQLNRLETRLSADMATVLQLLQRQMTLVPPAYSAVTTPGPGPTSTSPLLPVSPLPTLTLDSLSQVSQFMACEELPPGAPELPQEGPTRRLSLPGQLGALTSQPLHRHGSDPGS
In short: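 hERG binding was measured by fluorescence polarization, using a homogenized membrane preparation containing hERG plus a fluorescent tracer. A drop in FP signal from tracer displacement was read as inhibition. Compounds were tested at 10 μM.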

[12] = tested on: MCF7; experiment: Cytotoxicity against human MCF7 cells incubated for 24 to 48 hrs by Celltiter-Glo assay; assay type: cell-based
[13] = tested on: SH-SY5Y; experiment: Cytotoxicity against human SH-SY5Y cells assessed as reduction in cell viability at 10 uM measured after 24 hrs by MTT assay relative to control; assay type: cell-based; in short: as §5
[14] = tested on: SH-SY5Y; experiment: Protection against iron(III)-induced damage in human SH-SY5Y cells assessed as increase in lysosomal activity at 1 to 10 uM pretreated for 30 mins followed by iron(III) treatment at 1000 uM after 24 hrs by NR uptake assay; assay type: functional, cell-based; details: dose 1-10 µM, time 24.5 hrs; in short: as §4
[15] = tested on: HUVEC; experiment: Cytotoxicity against HUVEC cells incubated for 24 to 48 hrs by Celltiter-Glo assay; assay type: cell-based, Homo sapiens
[16] = tested on: SH-SY5Y; experiment: Cytotoxicity against human SH-SY5Y cells assessed as effect on NR uptake at 1 to 10 uM measured after 24 hrs by neutral red uptake assay; assay type: cell-based; details: dose 1-10 µM
In short: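 Differentiated SH-SY5Y cells were exposed to compounds at 1 and 10 μM for 24 h. Lysosomal activity was read as neutral red dye uptake and compared with untreated cells. Mean ± SEM of at least three independent experiments run in triplicate.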

[17] = biological target: T2, Amine oxidase [flavin-containing] B; experiment: Inhibition of recombinant human MAO-B expressed in baculovirus infected BTI-TN- 5B1-4 insect cells using kynuramine as substrate preincubated for 10 mins in presence of substrate followed by enzyme addition and measured every minute for 30 mins by spectrophotometry analysis; assay type: cell-based
[18] = organism: Homo sapiens; experiment: Selectivity index, ratio of IC50 for recombinant human MAO-A expressed in baculovirus infected BTI-TN- 5B1-4 insect cells to IC50 for recombinant human MAO-B expressed in baculovirus infected BTI-TN- 5B1-4 insect cells using kynuramine as substrate preincubated for 10 mins in presence of substrate followed by enzyme addition and measured every minute for 30 mins by spectrophotometry analysis; in short: as §2
[19] = biological target: T3, Amine oxidase [flavin-containing] A (Homo sapiens, UniProt P21397); experiment: Inhibition of recombinant human MAO-A expressed in baculovirus infected BTI-TN- 5B1-4 insect cells using kynuramine as substrate preincubated for 10 mins in presence of substrate followed by enzyme addition and measured every minute for 30 mins by spectrophotometry analysis; in short: as §2
T3 sequence (P21397 whole entry): T1 sequence (P21397 whole entry)

[20] = tested on: Caco-2; experiment: Cytotoxicity against human Caco-2 cells assessed as reduction in cell viability at 10 uM measured after 24 hrs by MTT assay relative to control; assay type: cell-based; details: caco-2, 24 h; in short: as §5

Question: Which solubility [1] does the source give for `COc1ccc(NC(=O)c2cc3ccccc3oc2=O)cc1OC` here?
Answer: Its solubility is “Insoluble”.

Question: With `Cc1ccc(NC(=O)c2cc3ccccc3n(C)c2=O)cc1C` as the molecule, how does the inhibition at 0.5 h, 10 µM [2] read?
Answer: The inhibition at 0.5 h, 10 µM was 7.65%.

Question: And the inhibition at 10 µM [3]?
Answer: The inhibition at 10 µM was 21%.

Question: For `Cc1ccc(NC(=O)c2coc3ccccc3c2=O)cc1C`, which Activity [4] is on record?
Answer: Its Activity is less than 10%.

Question: And the Activity [5]?
Answer: Its Activity is less than 10%.

Question: What about the Activity [6] of the same molecule?
Answer: Its Activity is “inactive”.

Question: And the Activity [7]?
Answer: The Activity was “Non-Toxic”.

Question: And the Activity [8]?
Answer: The Activity was “Not Active”.

Question: And the IC50 [9]?
Answer: Its IC50 is “Not Active”.

Question: What about the Activity [10] of the same molecule?
Answer: Its Activity is less than 10%.

Question: And the inhibition at 2 h, 10 µM [11]?
Answer: The inhibition at 2 h, 10 µM was less than 10%.

Question: What about the IC50 [12] of the same molecule?
Answer: Its IC50 is “Not Active”.

Question: What about the Activity [13] of the same molecule?
Answer: Its Activity is less than 85%.

Question: And the Activity [14]?
Answer: Its Activity is “inactive”.

Question: What about the IC50 ([15]; huvec) of the same molecule?
Answer: The IC50 was “Not Active”.

Question: What about the Activity [16] of the same molecule?
Answer: The Activity was “Non-Toxic”.

Question: With `O=C(Nc1ccc(Cl)c(Cl)c1)c1cc2ccccc2[nH]c1=O` as the molecule, how does the solubility [1] read?
Answer: The solubility was “Insoluble”.

Question: With `Cc1ccc(NC(=O)c2cc3ccccc3[nH]c2=O)cc1C` as the molecule, how does the inhibition at 0.5 h, 10 µM [2] read?
Answer: Its inhibition at 0.5 h, 10 µM is 1.32%.

Question: And the inhibition at 10 µM [3]?
Answer: Its inhibition at 10 µM is 8.1%.

Question: What does the source list for `Cc1ccc(NC(=O)c2csc3ccccc3c2=O)cc1C`?
Answer: IC50 [17]: 0.00335 µM; Activity [7]: Non-Toxic; inhibition at 0.5 h, 10 µM [2]: 0.2%; Ratio IC50 [18]: > 2990; Activity [16]: Non-Toxic

Question: Which inhibition at 0.5 h, 10 µM [2] does the source give for `COc1ccc(NC(=O)C2COc3ccccc3C2)cc1OC` (stereo unspecified) here?
Answer: Its inhibition at 0.5 h, 10 µM is 11.8%.

Question: And the inhibition at 10 µM [3]?
Answer: Its inhibition at 10 µM is 14%.

Question: For `O=C(Nc1ccc(Cl)c(Cl)c1)c1cc2ccccc2oc1=O`, which solubility [1] is on record?
Answer: The solubility was “Insoluble”.

Question: Which Activity [7] does the source give for `Cc1ccc(NC(=O)c2cc3ccccc3oc2=O)cc1C` here?
Answer: The Activity was “Non-Toxic”.

Question: And the inhibition at 0.5 h, 10 µM [2]?
Answer: The inhibition at 0.5 h, 10 µM was 26.8%.

Question: What about the Activity [13] of the same molecule?
Answer: The Activity was less than 85%.

Question: And the Activity [16]?
Answer: The Activity was “Non-Toxic”.

Question: What does the source list for `O=C(Nc1ccc(Cl)c(Cl)c1)C1=Cc2ccccc2OC1`?
Answer: Activity [4]: < 10%; IC50 [17]: 0.00316 µM; Activity [5]: 64.4%; Activity [6]: inactive; Activity [7]: Non-Toxic; Activity [8]: Not Active; IC50 [9]: Not Active; IC50 [19]: 4.13 µM; Activity [10]: < 10%; Ratio IC50 [18]: 1300; inhibition at 2 h, 10 µM [11]: < 10%; IC50 [12]: Not Active; Activity [14]: inactive; IC50 ([15]; Homo sapiens, HUVEC, read-out: IC50): 8.4 µM; Activity [16]: Non-Toxic

Question: What does the source list for `O=C(Nc1cccc(Cl)c1)C1=Cc2ccccc2OC1`?
Answer: IC50 [17]: 0.0264 µM; Activity [20]: 88.3%; IC50 [19]: 11.7 µM; Ratio IC50 [18]: 444; Activity [16]: Non-Toxic
